# Experimental data published in ChEMBL document CHEMBL1914317, “Triazole ring-opening leads to the discovery of potent nonsteroidal 17β-hydroxysteroid dehydrogenase type 2 inhibitors” (Eur J Med Chem, 2011).
# Activity calls are given as the source filed them. The rule behind the calls is not given here.
# Assays:
# [1] = biological target: T1, 17-beta-hydroxysteroid dehydrogenase type 2 (Homo sapiens, UniProt P37059); assay: Inhibition of human placental 17beta-HSD2 assessed as formation of [2,4,6,7-3H]-estrone using [2,4,6,7-3H]-estradiol as substrate after 20 mins by radio flow detector-based HPLC analysis in presence of NAD+ as cofactor
# T1 sequence (P37059 whole entry): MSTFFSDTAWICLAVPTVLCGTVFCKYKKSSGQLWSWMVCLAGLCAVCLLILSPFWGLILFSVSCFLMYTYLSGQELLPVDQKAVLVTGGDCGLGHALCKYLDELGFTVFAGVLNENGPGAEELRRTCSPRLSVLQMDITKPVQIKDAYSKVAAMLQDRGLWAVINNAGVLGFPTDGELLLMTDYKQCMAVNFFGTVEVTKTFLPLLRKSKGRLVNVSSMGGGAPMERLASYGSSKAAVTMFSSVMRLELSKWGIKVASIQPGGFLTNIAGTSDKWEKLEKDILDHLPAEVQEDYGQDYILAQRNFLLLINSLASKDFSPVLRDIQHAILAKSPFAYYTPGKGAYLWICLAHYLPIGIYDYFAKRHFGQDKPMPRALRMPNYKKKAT
# [2] = biological target: T2, Estrogen receptor (Homo sapiens) (UniProt P03372); assay: Displacement of [3H]estradiol from human recombinant ERalpha assessed as relative binding affinity after 1 hr by liquid scintillation counting relative to estradiol
# T2 sequence (whole entry): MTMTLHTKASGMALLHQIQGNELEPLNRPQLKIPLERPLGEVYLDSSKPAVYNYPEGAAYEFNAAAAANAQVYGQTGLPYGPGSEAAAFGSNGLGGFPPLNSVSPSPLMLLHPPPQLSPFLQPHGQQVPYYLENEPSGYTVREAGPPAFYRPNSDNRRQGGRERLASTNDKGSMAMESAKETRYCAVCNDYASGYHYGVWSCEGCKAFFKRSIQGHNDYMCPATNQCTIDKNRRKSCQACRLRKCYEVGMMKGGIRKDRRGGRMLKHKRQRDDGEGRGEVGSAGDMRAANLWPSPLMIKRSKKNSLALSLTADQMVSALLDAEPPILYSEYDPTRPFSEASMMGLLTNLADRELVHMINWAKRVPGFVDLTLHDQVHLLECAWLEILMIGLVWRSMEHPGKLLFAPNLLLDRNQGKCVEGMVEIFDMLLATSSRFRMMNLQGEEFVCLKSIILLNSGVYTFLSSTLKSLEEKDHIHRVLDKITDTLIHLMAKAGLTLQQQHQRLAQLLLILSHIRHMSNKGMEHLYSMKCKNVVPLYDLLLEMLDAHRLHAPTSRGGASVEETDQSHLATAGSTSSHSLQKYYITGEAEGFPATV
# Method in brief: (§1)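 Recombinant human ERα or ERβ (0.25 pmol) incubated with [3H]-E2 (10 nM) plus test compound, 1 h at room temperature; compound in DMSO (5% final). Nonspecific binding defined with diethylstilbestrol (10 µM). Receptor–ligand complexes captured on hydroxyapatite, washed, resuspended in ethanol, counted by liquid scintillation.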
# [3] = biological target: Estrogen receptor beta (Homo sapiens) (UniProt Q92731); assay: Displacement of [3H]estradiol from human recombinant ERbeta assessed as relative binding affinity after 1 hr by liquid scintillation counting relative to estradiol; method in brief: as §1
# [4] = biological target: T3, 17-beta-hydroxysteroid dehydrogenase type 2 (Homo sapiens) (UniProt P37059); assay: Inhibition of human placental 17beta-HSD2 assessed as formation of [2,4,6,7-3H]-estrone using [2,4,6,7-3H]-estradiol as substrate at 1 uM after 20 mins by radio flow detector-based HPLC analysis in presence of NAD+ as cofactor
# T3 sequence (whole entry): T1 sequence (P37059 whole entry)
# [5] = biological target: T4, 17-beta-hydroxysteroid dehydrogenase type 1 (Homo sapiens) (UniProt P14061); assay: Inhibition of human placental 17beta-HSD1 using [2,4,6,7-3H]-estrone as substrate at 1 uM after 10 mins by radio flow detector-based HPLC analysis in presence of NADH as cofactor
# T4 sequence (whole entry): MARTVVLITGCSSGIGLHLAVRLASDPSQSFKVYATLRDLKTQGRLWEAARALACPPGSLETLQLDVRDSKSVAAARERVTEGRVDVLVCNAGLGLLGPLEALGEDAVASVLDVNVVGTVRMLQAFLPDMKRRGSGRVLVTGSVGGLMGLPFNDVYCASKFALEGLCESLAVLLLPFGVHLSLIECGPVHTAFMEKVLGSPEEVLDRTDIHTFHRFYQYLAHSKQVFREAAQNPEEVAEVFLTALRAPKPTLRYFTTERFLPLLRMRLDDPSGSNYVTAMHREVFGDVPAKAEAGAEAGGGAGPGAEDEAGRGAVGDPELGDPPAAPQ
# Method in brief: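 Placental enzyme from the cytosolic fraction after ammonium sulfate precipitation. Incubated with NADH 500 µM, test compound and unlabelled plus [3H]-E1 (500 nM final), 10 min at 37 °C. Stopped, extracted, and steroids separated by HPLC with radioflow detection, as for the type 2 assay.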
# [6] = biological target: T3, 17-beta-hydroxysteroid dehydrogenase type 2 (Homo sapiens); assay: Inhibition of 17beta-HSD2; settings: concentration not given here
# Method in brief: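 Human placental microsomal fraction (150,000 g) with NAD+ 1500 µM, 37 °C, in 50 mM phosphate buffer containing 20% glycerol and 1 mM EDTA; DMSO 1% final. Started with unlabelled plus [3H]-E2 (500 nM final), run 20 min, stopped with HgCl2, ether-extracted. E1/E2 separated by HPLC with radioflow detection; % conversion = E1/(E1+E2)×100. At least three independent experiments.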
# Homo sapiens = species on record: Homo sapiens; assay: Selectivity ratio of IC50 for human placental 17beta-HSD1 to IC50 for human placental 17beta-HSD2
# [7] = biological target: T5, 17-beta-hydroxysteroid dehydrogenase type 1 (Homo sapiens, UniProt P14061); assay: Inhibition of human placental 17beta-HSD1 using [2,4,6,7-3H]-estrone as substrate after 10 mins by radio flow detector-based HPLC analysis in presence of NADH as cofactor
# T5 sequence (P14061 whole entry): T4 sequence (whole entry)
# Method in brief: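 Enzyme was the ammonium sulfate–precipitated cytosolic fraction of fresh homogenised human placenta. It was incubated at 37 °C for 10 min with NADH (500 µM), inhibitor, and unlabelled plus [3H]-E1 (final 500 nM, 0.15 µCi). Reaction stopped with HgCl2, then ether extraction. E1/E2 were separated by HPLC with radioflow detection.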
# Estrogen receptor beta (Homo sapiens), sequence (Q92731 whole entry): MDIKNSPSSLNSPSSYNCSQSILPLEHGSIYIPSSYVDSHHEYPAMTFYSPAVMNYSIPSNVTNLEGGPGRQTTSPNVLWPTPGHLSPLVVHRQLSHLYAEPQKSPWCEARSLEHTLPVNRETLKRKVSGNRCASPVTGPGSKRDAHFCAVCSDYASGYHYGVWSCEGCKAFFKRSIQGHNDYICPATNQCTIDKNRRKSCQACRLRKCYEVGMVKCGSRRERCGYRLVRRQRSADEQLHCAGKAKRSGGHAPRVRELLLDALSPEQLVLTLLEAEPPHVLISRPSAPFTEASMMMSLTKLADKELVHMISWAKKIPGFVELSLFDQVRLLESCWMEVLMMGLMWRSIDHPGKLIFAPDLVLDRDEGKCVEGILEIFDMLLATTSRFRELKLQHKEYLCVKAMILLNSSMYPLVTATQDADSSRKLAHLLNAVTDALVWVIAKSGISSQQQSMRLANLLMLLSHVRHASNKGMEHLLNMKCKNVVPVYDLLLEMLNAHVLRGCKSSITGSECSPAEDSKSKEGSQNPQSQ
SMILES,RBA [2] [%],RBA [3] [%],Ratio IC50 (Homo sapiens),other results
CN1C(=O)C[C@@H](c2ccccc2)[C@H]1[C@H](O)c1ccc(-c2cccnc2)s1,,,,IC50 [1]: 50 nM
COc1cccc(CN(C)C(=O)c2ccc(-c3cccc(OC)c3)cc2)c1,< 0.1,< 0.1,,
CN(Cc1ccccc1)C(=O)c1ccc(-c2ccccc2O)s1,< 0.1,< 0.1,,
COc1cccc(CN(C)C(=O)c2ccc(-c3ccc(C#N)cc3)s2)c1,< 0.1,< 0.1,,inhibition [4]: inactive; inhibition [5]: inactive
Cn1nc(-c2cccc(O)c2)nc1-c1ccc(-c2cccc(O)c2)s1,,,,inhibition [6]: 30%
CN(Cc1cccc(O)c1)C(=O)c1ccc(-c2cccc(O)c2F)s1,< 0.1,< 0.1,,
Cn1nc(-c2cccc(O)c2)nc1-c1ccc(-c2cccc(O)c2)cc1,,,,inhibition [6]: 42%
CN(Cc1cccc(O)c1)C(=O)c1cccc(-c2ccc(O)cc2)c1,< 0.1,< 0.1,,
CN(Cc1cccc(O)c1)C(=O)c1ccc(-c2cccc(N(C)C)c2)s1,< 0.1,< 0.1,75,
C[C@]12CC[C@@H]3c4ccc(O)cc4CC[C@H]3[C@@H]1CC[C@@]21CCCC(=O)O1,< 0.1,< 0.1,,inhibition [6]: 62%; inhibition [4]: 65%
CN(Cc1cccc(O)c1)C(=O)c1ccc(-c2cccc(O)c2)s1,< 0.1,< 0.1,14,IC50 [7]: 5450 nM
CN(Cc1ccccc1)C(=O)c1ccc(-c2ccc(O)cc2)s1,< 0.1,< 0.1,,
COc1cccc(-c2ccc(C(=O)N(C)Cc3ccccc3)s2)c1,< 0.1,< 0.1,,
CN(Cc1cccc(O)c1)C(=O)c1ccc(-c2ccccc2O)s1,< 0.1,< 0.1,20,
COc1cccc(CN(C)C(=O)c2ccc(-c3ccccc3OC)s2)c1,< 0.1,< 0.1,,inhibition [4]: 49%; inhibition [5]: inactive
Cc1cccc(-c2ccc(C(=O)N(C)Cc3cccc(O)c3)s2)c1,< 0.1,< 0.1,65,
CN(Cc1cccc(O)c1)C(=O)c1ccc(-c2cccc(O)c2)cc1,< 0.1,< 0.1,,
Cc1cccc(-c2ccc(C(=O)N(C)Cc3cccc(O)c3)cc2)c1,< 0.1,< 0.1,,
COc1ccc(-c2ccc(C(=O)N(C)Cc3cccc(OC)c3)s2)cc1,< 0.1,< 0.1,,
COc1ccccc1-c1ccc(C(=O)N(C)Cc2ccccc2)s1,< 0.1,< 0.1,,

# Now from value to compound, other results behind:
RBA [2] [%],RBA [3] [%],Ratio IC50 (Homo sapiens),SMILES,other results
< 0.1,< 0.1,,COc1ccc(-c2cccc(C(=O)N(C)Cc3cccc(OC)c3)c2)cc1,inhibition [4]: 11%; inhibition [5]: inactive
< 0.1,< 0.1,,CN(C(=O)Cc1cccc(O)c1)c1cccc(-c2ccc(O)cc2)c1,inhibition [4]: 39%; inhibition [5]: inactive
< 0.1,< 0.1,> 250,COc1cccc(CN(C)C(=O)c2ccc(-c3cccc(OC)c3)s2)c1,
< 0.1,< 0.1,,CN(Cc1ccccc1)C(=O)c1ccc(-c2cccc(O)c2)s1,
< 0.1,< 0.1,,COc1ccc(-c2ccc(C(=O)N(C)Cc3ccccc3)s2)cc1,
< 0.1,< 0.1,> 250,COc1ccc(-c2ccc(C(=O)N(C)Cc3cccc(O)c3)s2)cc1,
< 0.1,< 0.1,10,CN(Cc1cccc(O)c1)C(=O)c1ccc(-c2cccc(F)c2)s1,
< 0.1,< 0.1,,CN(Cc1cccc(O)c1)C(=O)c1ccc(-c2ccc(F)cc2)s1,
< 0.1,< 0.1,,CN(Cc1cccc(O)c1)C(=O)c1ccc(-c2ccccc2)s1,
< 0.1,< 0.1,,COc1cccc(CN(C)C(=O)c2cccc(-c3cccc(OC)c3)c2)c1,
< 0.1,< 0.1,15,CN(Cc1cccc(O)c1)C(=O)c1ccc(-c2ccc(O)cc2)s1,
< 0.1,< 0.1,,COc1cccc(CN(C)C(=O)c2ccc(-c3ccccc3)s2)c1,
< 0.1,< 0.1,8,CN(Cc1cccc(O)c1)C(=O)c1cccc(-c2cccc(O)c2)c1,
< 0.1,< 0.1,73,COc1cccc(-c2ccc(C(=O)N(C)Cc3cccc(O)c3)s2)c1F,
< 0.1,< 0.1,,CN(Cc1cccc(O)c1)C(=O)c1ccc(-c2ccc(C#N)cc2)s1,
< 0.1,< 0.1,> 375,COc1cccc(CN(C)C(=O)c2ccc(-c3cccc(C)c3)cc2)c1,
